How the values were obtained:
OSCC cell line SAS = experiment: MTT cell proliferation assay, SAS cells; type: cell-based, human; settings: for IC50: Homo sapiens, 72 h, read-out: IC50 value (μM) SAS; for Selectivity index (SI) IC50 (HaCaT)/IC50 (SAS): ratio of IC50 in HaCaT to IC50 in SAS
[1] = system: human normal cell line HaCaT; experiment: MTT cell proliferation assay, HaCaT cells; type: cell-based; settings: 72 h, read-out: IC50 value (μM) HaCaT
Procedure, shortened: (§1)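 Human lines kept in DMEM with 10% FBS and 1% Pen-Strep at 37 °C, 5% CO2. 2 × 10^3 cells/well were seeded, grown 24 h, then exposed to test compound for 72 h (SAS and T.Tn: 0, 5, 10, 25, 50, 100 μM; HaCaT: 0, 10, 25, 50, 75, 100 μM). MTT (5 mg/mL stock) was added for 2 h, formazan dissolved in DMSO, and A570 read. Percentage proliferation was taken relative to untreated control. IC50 was read where the dose–response curve crosses 50%.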

[2] = system: Bcl-2, caspases, COX-2, MMP-9, survivin, VEGF, Akt/mTOR and STAT-3 in SAS cells; experiment: Western blot analysis of proteins involved in OSCC; type: cell-based, human; settings: 24 h, AA2 2.5, 5, 10 μM, AA3 10, 15, 20 μM
Procedure, shortened: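 SAS cells were seeded at 4 × 10^5 per well, attached 24 h, then treated 24 h with test compound (0–20 μM). Lysis buffer: 20 mM HEPES, 250 mM NaCl, 2 mM EDTA, 0.1% Triton X-100, 1 mM DTT, protease inhibitors. Protein was quantified by Bradford and equal amounts run on 12% SDS-PAGE, then transferred to nitrocellulose. Blocking was 5% milk, primary antibody overnight at 4 °C, HRP secondary 2 h, ECL detection. α-Tubulin served as loading control.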

SAS cells [3] = experiment: PI-RNase-based cell-cycle analysis; parameters: species or system human; settings: 24 h, AA2 1-10 μM, AA3 5-20 μM, PI-RNase flow cytometry
Procedure, shortened: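 SAS cells were seeded at 2 × 10^5 per well, grown 24 h, then treated 24 h with test compound. Cells were trypsinized, PBS-washed and fixed overnight in 75% ethanol at −20 °C. They were stained with PI-RNase for 20 min in the dark and analysed by flow cytometry for the percentage of cells in each cycle phase.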

SAS cells [4] = experiment: Wound-healing scratch assay; type: cell-based, human; settings: 24 h
Procedure, shortened: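 SAS cells were seeded at 6 × 10^5 per well and grown to a monolayer. Cells were serum-starved in DMEM for 6 h to block proliferation, then scratched with a pipette tip and PBS-washed. Test compound was added and wounds were imaged at 0 and 24 h. Percentage wound area remaining is reported as mean ± SD, Student's t test, p < 0.05.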

[5] = system: esophageal cancer cell line T.Tn; experiment: MTT cell proliferation assay, T.Tn cells; type: cell-based; settings: Homo sapiens, 72 h, read-out: IC50 value (μM) T.Tn
Procedure, shortened: as §1

SAS cells [6] = experiment: Annexin V-based flow cytometric analysis of apoptosis; type: cell-based, human; settings: 48 h
Procedure, shortened: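 SAS cells were seeded at 2 × 10^5 per well, grown 24 h, then exposed to test compound for 48 h. Medium-borne and trypsinized cells were collected and washed three times in PBS. They were labelled with annexin V for 20 min, then PI for 10 min, and analysed by flow cytometry. Apoptosis was computed from quadrants Q2+Q4.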

SAS cells [7] = experiment: PI-based flow cytometric analysis of cell death; parameters: species or system human; settings: 48 h, PI staining
Procedure, shortened: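 After 24 h attachment, 2 × 10^5 SAS cells per well received test compound for 48 h. Floating cells from the medium were pooled with trypsinized cells and washed three times in PBS. The unfixed cells were resuspended in PBS with PI and analysed by flow cytometry, with percentage of dead cells recorded.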

SAS cells [8] = experiment: Colony formation; type: cell-based, human; settings: for inhibition at 10 µM: read-out: inhibition/reduction of colony formation
Procedure, shortened: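 SAS cells were seeded at 2 × 10^3 per well and attached for 24 h. Test compound (1–20 μM range) was given for 24 h, then replaced with fresh medium for 10 days of growth. Colonies were washed in PBS, fixed in 70% ethanol for 4 h at −20 °C, stained with 0.01% crystal violet and counted. Plating efficiency = colonies/cells plated × 100. Survival fraction = PE treated/PE control.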

SMILES	IC50 (OSCC cell line SAS) [µM]	Selectivity index (SI) IC50 (HaCaT)/IC50 (SAS) (OSCC cell line SAS)	IC50 [1] [µM]	effect on Akt/mTOR and STAT-3 signaling pathways [2]	effect on Bcl-2 expression [2]	effect on caspase-3 and caspase-9 [2]	effect on cell-cycle progression (SAS cells [3])	wound area (initial gap) remaining (SAS cells [4]; 5 μM)	wound area (initial gap) remaining (SAS cells [4]; 10 μM)	IC50 [5] [µM]	apoptosis (percentage of apoptotic cells) (SAS cells [6]; 5 μM) [%]	apoptosis (percentage of apoptotic cells) (SAS cells [6]; 10 μM) [%]	inhibition at 10 µM (SAS cells [8]; Homo sapiens) [%]	also measured
O=c1[nH]cc(F)c(=O)[nH]1 [5-FU, 5-fluorouracil, reference compound]	3	1.3	4	–	–	–	–	–	–	–	–	–	–	–
CC(C)=CCc1c(-c2cc(O)c(O)cc2O)oc2c3c(cc(O)c2c1=O)OC(C)(C)C=C3 [AA2, artonin E]	6	12	72	inhibition of the Akt/mTOR and STAT-3 signaling pathways	downregulation of Bcl-2	activation of caspase-3 and caspase-9 in a dose-dependent manner	arrest of these cells in the S-phase	over 60%	over 75%	8	18	22	> 90	wound area (initial gap) remaining (SAS cells [4]; 1 μM): approximately 25%; wound area (initial gap) remaining (SAS cells [4]; 2.5 μM): 40%; apoptosis (percentage of apoptotic cells) (SAS cells [6]; 2.5 μM): 8%; cell death (SAS cells [7]; 10 μM): more than 80%; inhibition at 5 µM (SAS cells [8]; Homo sapiens, read-out: inhibition of colony formation): > 90%; reduction of colony formation (SAS cells [8]; SAS cells, 2.5 μM, 24 h treatment, 10 days culture): over 50%
C=C(C)[C@H]1Cc2c(oc3c4c(cc(O)c3c2=O)OC(C)(C)C=C4)-c2c(O)cc(O)c(O)c21 [AA3, artobiloxanthone]	11	6.4	70	inhibition of the Akt/mTOR and STAT-3 signaling pathways	downregulation of Bcl-2	activation of caspase-3 and caspase-9 in a dose-dependent manner	arrest of these cells in the S-phase	over 45%	over 60%	22	8	18	> 80	wound area (initial gap) remaining (SAS cells [4]; 15 μM): over 65%; wound area (initial gap) remaining (SAS cells [4]; 20 μM): 90%; apoptosis (percentage of apoptotic cells) (SAS cells [6]; 15 μM): 26%; apoptosis (percentage of apoptotic cells) (SAS cells [6]; 20 μM): 30%; cell death (SAS cells [7]; 20 μM): approximately 8%
